In brackets after ≈: the same amount, converted by molar mass.
What was measured:
Assay type in all cases: functional
Staphylococcus aureus [1] = assay: Antibacterial activity against inducibly macrolide-lincosamide-streptogramin B resistant Staphylococcus aureus by agar microdilution method
Summary of the method: (§1)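 Agar microdilution per NCCLS guidelines; MIC reported in μg/mL; differences treated as significant only when more than a factor of 2 (one dilution) apart.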

Streptococcus pyogenes [2] = assay: Antibacterial activity against constitutive macrolide-lincosamide-streptogramin B resistant Streptococcus pyogenes by agar microdilution method; summary of the method: as §1
Haemophilus influenzae = assay: Antibacterial activity against Haemophilus influenzae by agar microdilution method
Summary of the method: (§2)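 MIC by agar microdilution following NCCLS guidelines. Values in μg/mL. Only differences of more than one twofold dilution were treated as significant. Ery-S denotes erythromycin-susceptible strains.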

Staphylococcus aureus [3] = assay: Antibacterial activity against constitutive macrolide-lincosamide-streptogramin B resistant Staphylococcus aureus by agar microdilution method; summary of the method: as §1
Streptococcus pneumoniae [4] = assay: Antibacterial activity against constitutive macrolide-lincosamide-streptogramin B resistant Streptococcus pneumoniae by agar microdilution method; summary of the method: as §1
Staphylococcus aureus [5] = assay: Antibacterial activity against efflux mediated macrolide resistant Staphylococcus aureus by agar microdilution method; summary of the method: as §1
Streptococcus pneumoniae [6] = assay: Antibacterial activity against efflux mediated macrolide resistant Streptococcus pneumoniae by agar microdilution method; summary of the method: as §1
Streptococcus pyogenes [7] = assay: Antibacterial activity against erythromycin-susceptible Streptococcus pyogenes by agar microdilution method; summary of the method: as §2
Streptococcus pyogenes [8] = assay: Antibacterial activity against inducibly macrolide-lincosamide-streptogramin B resistant Streptococcus pyogenes by agar microdilution method; summary of the method: as §1
Streptococcus pneumoniae [9] = assay: Antibacterial activity against erythromycin-susceptible Streptococcus pneumoniae by agar microdilution method; summary of the method: as §2
Staphylococcus aureus [10] = assay: Antibacterial activity against erythromycin-susceptible Staphylococcus aureus by agar microdilution method; summary of the method: as §2
Streptococcus pyogenes [11] = assay: Antibacterial activity against efflux mediated macrolide resistant Streptococcus pyogenes by agar microdilution method; summary of the method: as §1
Moraxella catarrhalis = assay: Antibacterial activity against Moraxella catarrhalis by agar microdilution method; summary of the method: as §2

SMILES	MIC (Staphylococcus aureus [1]) [µg/mL]	MIC (Streptococcus pyogenes [2]) [µg/mL]	MIC (Haemophilus influenzae) [µg/mL]	MIC (Staphylococcus aureus [3]) [µg/mL]	MIC (Streptococcus pneumoniae [4]) [µg/mL]	MIC (Staphylococcus aureus [5]) [µg/mL]	MIC (Streptococcus pneumoniae [6]) [µg/mL]	MIC (Streptococcus pyogenes [7]) [µg/mL]	MIC (Streptococcus pyogenes [8]) [µg/mL]	MIC (Streptococcus pneumoniae [9]) [µg/mL]	MIC (Staphylococcus aureus [10]) [µg/mL]	MIC (Streptococcus pyogenes [11]) [µg/mL]	MIC (Moraxella catarrhalis) [µg/mL]
CC[C@@H]1OC(=O)[C@H](C)[C@@H](O[C@@H]2C[C@](C)(OC)[C@H](O)[C@@H](C)O2)[C@@H](C)[C@@H](O[C@@H]2O[C@H](C)C[C@H](N(C)C)[C@H]2O)[C@](C)(O)C[C@@H](C)CN(C)[C@H](C)[C@@H](O)[C@]1(C)O	> 64	> 64	1 (≈ 1.34 µM)	> 64	> 64	32 (≈ 42.7 µM)	8 (≈ 10.7 µM)	≤ 0.125	> 64	≤ 0.125	1 (≈ 1.34 µM)	16 (≈ 21.4 µM)	0.25 (≈ 0.334 µM)
CC[C@H]1OC(=O)[C@@H](C)[C@H](O[C@@H]2C[C@](C)(OC)[C@H](OC(=O)CNCCCNCCNc3cc4c(=O)c(C(=O)O)cn(C5CC5)c4cc3Cl)[C@@H](C)O2)[C@H](C)[C@H](O[C@H]2O[C@@H](C)C[C@@H](N(C)C)[C@@H]2O)[C@@](C)(O)C[C@H](C)CN(C)[C@@H](C)[C@H](O)[C@@]1(C)O	0.25 (≈ 0.214 µM)	–	0.5 (≈ 0.428 µM)	> 64	–	0.25 (≈ 0.214 µM)	–	≤ 0.125	–	≤ 0.125	≤ 0.125	–	≤ 0.125
CC[C@H]1OC(=O)[C@@H](C)[C@H](O[C@H]2C[C@@](C)(OC)[C@@H](OC(=O)CN)[C@H](C)O2)[C@@H](C)[C@H](O[C@H]2O[C@@H](C)C[C@@H](N(C)C)[C@@H]2O)[C@@](C)(O)C[C@H](C)CN(C)[C@@H](C)[C@@H]2OC(=O)O[C@@]12C	> 64	> 64	> 64	> 64	> 64	> 64	32 (≈ 38.5 µM)	≤ 0.125	32 (≈ 38.5 µM)	≤ 0.125	32 (≈ 38.5 µM)	> 64	> 64
CCC1OC(=O)[C@H](C)[C@@H](O[C@H]2C[C@@](C)(OC)[C@@H](OC(=O)CNCCSc3cnc4ccccc4n3)[C@H](C)O2)C(C)[C@@H](O[C@@H]2O[C@H](C)C[C@H](N(C)C)[C@H]2O)[C@](C)(O)C[C@@H](C)CN(C)[C@H](C)[C@@H](O)[C@]1(C)O (single isomer, unassigned)	0.5 (≈ 0.503 µM)	16 (≈ 16.1 µM)	4 (≈ 4.02 µM)	> 64	16 (≈ 16.1 µM)	2 (≈ 2.01 µM)	–	≤ 0.125	4 (≈ 4.02 µM)	≤ 0.125	2 (≈ 2.01 µM)	0.25 (≈ 0.251 µM)	1 (≈ 1.01 µM)
CCC1OC(=O)[C@H](C)[C@@H](O[C@H]2C[C@@](C)(OC)[C@@H](OC(=O)CNC(=O)CNC(=O)CSc3cnc4ccccc4n3)[C@H](C)O2)C(C)[C@@H](O[C@@H]2O[C@H](C)C[C@H](N(C)C)[C@H]2O)[C@](C)(O)C[C@@H](C)CN(C)[C@H](C)[C@@H](O)[C@]1(C)O (single isomer, unassigned)	0.5 (≈ 0.469 µM)	16 (≈ 15 µM)	4 (≈ 3.75 µM)	> 64	16 (≈ 15 µM)	2 (≈ 1.88 µM)	–	0.25 (≈ 0.235 µM)	4 (≈ 3.75 µM)	≤ 0.125	1 (≈ 0.939 µM)	0.25 (≈ 0.235 µM)	4 (≈ 3.75 µM)
CCC1OC(=O)[C@H](C)[C@@H](O[C@H]2C[C@@](C)(OC)[C@@H](OC(=O)CNC(=O)CCNCCNc3cc4c(cc3F)c(=O)c(C(=O)O)cn4C3CC3)[C@H](C)O2)C(C)[C@@H](O[C@@H]2O[C@H](C)C[C@H](N(C)C)[C@H]2O)[C@](C)(O)C[C@@H](C)CN(C)[C@H](C)[C@@H](O)[C@]1(C)O (single isomer, unassigned)	8 (≈ 6.86 µM)	4 (≈ 3.43 µM)	4 (≈ 3.43 µM)	> 64	4 (≈ 3.43 µM)	2 (≈ 1.72 µM)	1 (≈ 0.858 µM)	≤ 0.125	1 (≈ 0.858 µM)	≤ 0.125	0.25 (≈ 0.215 µM)	2 (≈ 1.72 µM)	1 (≈ 0.858 µM)
CCC1OC(=O)[C@H](C)[C@@H](O[C@H]2C[C@@](C)(OC)[C@@H](OC(=O)CNCCNC(=O)CSc3cnc4ccccc4n3)[C@H](C)O2)C(C)[C@@H](O[C@@H]2O[C@H](C)C[C@H](N(C)C)[C@H]2O)[C@](C)(O)C[C@@H](C)CN(C)[C@H](C)[C@@H](O)[C@]1(C)O (single isomer, unassigned)	0.25 (≈ 0.238 µM)	8 (≈ 7.61 µM)	8 (≈ 7.61 µM)	> 64	8 (≈ 7.61 µM)	1 (≈ 0.951 µM)	–	≤ 0.125	1 (≈ 0.951 µM)	≤ 0.125	8 (≈ 7.61 µM)	–	8 (≈ 7.61 µM)
CCC1OC(=O)[C@H](C)[C@@H](O[C@H]2C[C@@](C)(OC)[C@@H](OC(=O)CNCCCNCCNc3cc4c(cc3F)c(=O)c(C(=O)O)cn4C3CC3)[C@H](C)O2)C(C)[C@@H](O[C@@H]2O[C@H](C)C[C@H](N(C)C)[C@H]2O)[C@](C)(O)C[C@@H](C)CN(C)[C@H](C)[C@@H](O)[C@]1(C)O (single isomer, unassigned)	1 (≈ 0.868 µM)	1 (≈ 0.868 µM)	1 (≈ 0.868 µM)	> 64	0.5 (≈ 0.434 µM)	0.5 (≈ 0.434 µM)	–	≤ 0.125	0.25 (≈ 0.217 µM)	≤ 0.125	≤ 0.125	0.5 (≈ 0.434 µM)	0.25 (≈ 0.217 µM)
CCC1OC(=O)[C@H](C)[C@@H](O[C@H]2C[C@@](C)(OC)[C@@H](OC(=O)CNC(=O)CSc3cnc4ccccc4n3)[C@H](C)O2)C(C)[C@@H](O[C@@H]2O[C@H](C)C[C@H](N(C)C)[C@H]2O)[C@](C)(O)C[C@@H](C)CN(C)[C@H](C)[C@@H](O)[C@]1(C)O (single isomer, unassigned)	1 (≈ 0.992 µM)	32 (≈ 31.7 µM)	8 (≈ 7.93 µM)	> 64	16 (≈ 15.9 µM)	8 (≈ 7.93 µM)	0.25 (≈ 0.248 µM)	≤ 0.125	8 (≈ 7.93 µM)	≤ 0.125	4 (≈ 3.97 µM)	0.5 (≈ 0.496 µM)	16 (≈ 15.9 µM)
CC[C@H]1OC(=O)[C@H](C)C(=O)[C@H](C)[C@@H](O[C@@H]2O[C@H](C)C[C@H](N(C)C)[C@H]2O)[C@](C)(OCC=Cc2cnc3ccccc3c2)C[C@@H](C)C(=O)[C@H](C)[C@H]2NC(=O)O[C@@]21C [CETHROMYCIN]	0.25 (≈ 0.326 µM)	1 (≈ 1.31 µM)	1 (≈ 1.31 µM)	> 64	–	0.25 (≈ 0.326 µM)	–	≤ 0.125	–	≤ 0.125	≤ 0.125	–	≤ 0.125
O=C(O)c1cn(C2CC2)c2cc(N3CCNCC3)c(F)cc2c1=O [CIPROFLOXACIN]	–	0.5 (≈ 1.51 µM)	≤ 0.125	–	0.25 (≈ 0.754 µM)	–	0.25 (≈ 0.754 µM)	2 (≈ 6.04 µM)	0.25 (≈ 0.754 µM)	≤ 0.125	≤ 0.125	≤ 0.125	≤ 0.125
CC[C@H]1OC(=O)[C@H](C)C(=O)[C@H](C)[C@@H](O[C@@H]2O[C@H](C)C[C@H](N(C)C)[C@H]2O)[C@](C)(OC)C[C@@H](C)C(=O)[C@H](C)[C@H]2N(CCCCn3cnc(-c4cccnc4)c3)C(=O)O[C@]12C [TELITHROMYCIN]	0.5 (≈ 0.616 µM)	8 (≈ 9.85 µM)	1 (≈ 1.23 µM)	> 64	–	0.25 (≈ 0.308 µM)	0.5 (≈ 0.616 µM)	≤ 0.125	–	≤ 0.125	≤ 0.125	0.25 (≈ 0.308 µM)	≤ 0.125

From ChEMBL document CHEMBL3763128, “Synthesis and antibacterial evaluation of novel 4″-glycyl linked quinolyl-azithromycins with potent activity against macrolide-resistant pathogens” (2016)
